Hits are enriched below; roughly 6.4% of the tested compounds scored in any of these assays.
NR3A LBD binder = NR3A (human) ligand-binding domain modulation; NR3A LBD differential scanning fluorimetry, Tm shift; 0% = protein alone, 100% = glycine-bound protein; Tm shift relative to glycine control, % at 25 µM; hit rate 2.5% among 340,000; AID 1259313;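 active means melting temperature shift of at least 10% of the positive control shift, at one fixed dose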
WT yeast gro inh = growth inhibition of WT yeast, mitochondrial fusion screen. mitochondrial fusion phenotypic screen, WT strain. hit rate 2.1% among 190,000. inhibition, % at 10 µM; in the data active means inhibition above about 58%; tested in S. cerevisiae
Tb MetRS inh = Trypanosoma brucei MetRS inhibition. purified T. brucei MetRS, ATP depletion, Kinase-Glo luminescence. inhibition, % at 11.9 µM. hit rate 0.4% among 360,000;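 active means inhibition above a per-plate cutoff of the control wells' mean inhibition plus 3 SD, cut at about 5.5% in these data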;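 further: 0% = DMSO wells median and 100% = median of wells with control inhibitor compound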
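assay system = parasite MetRS enzyme | timing = 15 min preincubation, 2 h reaction, all 25 °C | evaluation = percent inhibition relative to median high and low control wells | medium = HEPES buffer containing pyrophosphatase, BSA, spermine, DTT | compound = single dose, 11.9 µM final nominal, 0.9% final DMSO | detection = Kinase-Glo luminescence, ATP depletion format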
CHOP inhibitor = CHOP inhibition in unfolded protein response. hit rate 3.8% among 220,000. inhibition, % at 10 µM. AID 2732. CHO-K1 CHOP-promoter luciferase, tunicamycin-induced, 15-18 h;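 active means compounds that reduced the stress-induced luciferase reporter signal by more than about 70% of percent inhibition, limit read from the data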;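 further: 0% = tunicamycin plus vehicle and 100% = wells without tunicamycin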
MPTP inh = inhibitors of mitochondrial permeability transition pore | isolated mouse mitochondria, Ca2+ swelling absorbance, 30 min | inhibition, % at 10 µM | hit rate 1.4% among 360,000;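 active means inhibition of 50% or more, scaled per plate between neutral and stimulator controls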;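 further: 0% = DMSO wells given calcium and 100% = 1 mM EGTA wells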
EBV gp42 block = inhibitors of Epstein-Barr virus glycoprotein 42. Q1HVG2. Fluorescence polarization binding assay, mP read-out. inhibition, % (tested at 21.74 µM). hit rate 0.42% among 220,000; in the data active means inhibition above about 50%
Target sequence (Q1HVG2 whole entry, looked up): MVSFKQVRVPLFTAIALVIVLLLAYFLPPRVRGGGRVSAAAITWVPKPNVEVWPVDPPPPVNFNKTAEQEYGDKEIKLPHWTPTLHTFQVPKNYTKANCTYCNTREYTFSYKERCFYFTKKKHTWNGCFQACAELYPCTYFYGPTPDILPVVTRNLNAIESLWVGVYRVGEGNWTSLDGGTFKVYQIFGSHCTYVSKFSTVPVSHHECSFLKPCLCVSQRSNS
Numbers without * were called inactive; x = no result shown.

SMILES	NR3A LBD binder	WT yeast gro inh	Tb MetRS inh	CHOP inhibitor	MPTP inh	EBV gp42 block
Cc1nn(Cc2ccccc2)c(C)c1NC(=O)c1noc2c1CCc1ccccc1-2	-1	34	0	86*	1	-11
N#CC1=C(N)SC(N)=C(C#N)C1c1c(Cl)cccc1Cl	-12	63*	0	-3	6	-24
CC1=CC(=C(C#N)C#N)C=C(C)N1CCN1CCN(C(=O)Nc2ccc(Cl)c(Cl)c2)CC1	18*	-7	0	-26	8	-25
COc1cc(C(=O)N[C@H](C(=O)NC(C)C23CC4CC(CC(C4)C2)C3)C(C)C)cc(OC)c1OC (stereo not given in full)	2	3	-1	75*	0	-20
O=C(c1cccc(S(=O)(=O)N2CCN(c3ccc(F)cc3)CC2)c1)N1CCN(c2ccccc2O)CC1	1	x	0	x	0	x
COc1ccccc1/C=N/N1C(=O)c2cccc3cccc(c23)C1=O	-2	-5	0	-3	1	37
O=C(Nc1ccccc1)c1cc(-c2ccccc2Cl)no1	-9	-4	0	20	0	-4
O=C(COc1ccc(S(=O)(=O)NC2CCCCC2)cc1)N1CCN(c2cccc(Cl)c2)CC1	-1	x	0	79*	-3	-2
Oc1ccc(/C=N/Nc2nccnc2Cl)c(O)c1	18*	1	-2	65	0	-6
CC(C)CCNC(=O)C1C2C=CC3(CN(Cc4ccccc4Cl)C(=O)C13)O2 (stereo not given)	0	0	-1	92*	1	1
COC(=O)/C=C1/S/C(=N/NC(=O)c2ccccc2OC)NC1=O	-1	x	-1	x	0	x
CCCC(=O)Nc1nc2ccc(C(=O)OCC)cc2s1	-1	-2	-1	26	1	0
CC(=O)Nc1cccc(/C(C)=N/Nc2ccc(S(=O)(=O)Nc3ccccc3C(=O)O)cc2[N+](=O)[O-])c1	14*	x	0	x	1	x
O=C(Cc1csc(-c2ccccc2)n1)Nc1ccc(C(F)(F)F)cc1	13*	2	-1	83*	30	-9
COc1ccc(NC(=O)c2ccc(-c3ccc(C)c4ccccc34)o2)cc1	2	10	0	-2	-2	-15
CCN1CCN(CCNC(=O)c2ccc(/C=C3/Sc4ccccc4N(Cc4cccc(Cl)c4)C3=O)cc2)CC1	-6	98*	-1	33	-6	-7
CCOc1ccc2nc(NC(=O)c3ccoc3C)sc2c1	2	79*	-5	x	0	8
CCOC(=O)C1=C(C)NC(=O)NC1c1ccc(OCCO)c(OC)c1 (stereo not given)	1	-1	0	12	-7	0
Cc1ccc(Nc2nc(-c3ccc(F)cc3)cs2)nc1	-8	x	0	x	1	x
COc1ccc(/C=N/NC(=O)CSc2nnc(CCCc3ccc(OC)c(C)c3)o2)cc1	-1	7	0	70*	-3	-3
CCOc1ccc(S(=O)(=O)N(C(=O)c2ccco2)c2cc3sc(=O)oc3c3ccccc23)cc1	1	3	0	39	2	-2
O=C(CCCN1C(=O)/C(=C/c2cccs2)SC1=S)Nc1cccc(O)c1	14*	x	1	x	0	x
C/C(=N/Nc1nc(-c2ccccc2)cc(-c2ccccc2)n1)c1ccc(N)cc1	x	10	x	32	x	4
CCOc1ccc(-c2nnn(CC(=O)NCc3ccc(F)cc3)n2)cc1OCC	-11	-67	-1	81*	3	-22
CN(Cc1ccccc1)C(=O)CCN1C(=O)c2cccc([N+](=O)[O-])c2C1=O	x	x	0	x	0	x
SMILES	NR3A LBD binder	WT yeast gro inh	Tb MetRS inh	CHOP inhibitor	MPTP inh	EBV gp42 block
Cc1ccccc1/C=c1\s/c(=C\C(=O)C(C)(C)C)[nH]c1=O	-8	-11	0	82*	3	2
CC(C)C(NS(=O)(=O)c1ccc2c(c1)oc(=O)n2C)C(=O)N1CCN(c2ccccc2F)CC1 (stereo not given)	0	5	0	-35	-1	34
O=C(CCN1C(=O)/C(=C/c2cccc(Br)c2)SC1=S)NNC(=O)c1cccnc1	1	2	-1	27	4	-7
CCOc1ccc(S(=O)(=O)N(CC(=O)N/N=C/c2cccs2)c2ccc(C)cc2)cc1	-3	13	-1	76*	5	-7
O=C(C1=NN(c2ccccc2)C2C(=O)N(c3ccccc3Cl)C(=O)C12)c1ccccc1 (stereo not given)	-9	-75	0	28	0	53*
CCCCCCCOC(=O)C[N+](C)(C)CCOC1CC2CCC1(C)C2(C)C (stereo not given)	-5	78*	-1	93*	17	-20
CCN(CC)C(=S)SCC(=O)c1ccc(Br)cc1	0	32	0	-12	1	-4
